Shown are actives, neighbours in structure and some others; about 2.2% of the full set was active somewhere.
NR2E3 ag-1: inhibitors of NR2E3-RetCOR corepressor binding, primary screen, NR2E3 agonist project, biochemical, TR-FRET, GST-NR2E3, biotin-RetCOR. Photoreceptor-specific nuclear receptor (Homo sapiens), Q9Y5X4. 1536-well. inhibition of corepressor binding, % at 4.78 µM. 320,000 compounds, 0.12% hits;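 active means percent inhibition above the cutoff of mean plus 3 SD of all tested compounds, set per screening campaign, cut at about 20% in these data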;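 further: 0% = DMSO wells and 100% = biotin wells as full block of FRET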
Target sequence (Q9Y5X4 whole entry, looked up): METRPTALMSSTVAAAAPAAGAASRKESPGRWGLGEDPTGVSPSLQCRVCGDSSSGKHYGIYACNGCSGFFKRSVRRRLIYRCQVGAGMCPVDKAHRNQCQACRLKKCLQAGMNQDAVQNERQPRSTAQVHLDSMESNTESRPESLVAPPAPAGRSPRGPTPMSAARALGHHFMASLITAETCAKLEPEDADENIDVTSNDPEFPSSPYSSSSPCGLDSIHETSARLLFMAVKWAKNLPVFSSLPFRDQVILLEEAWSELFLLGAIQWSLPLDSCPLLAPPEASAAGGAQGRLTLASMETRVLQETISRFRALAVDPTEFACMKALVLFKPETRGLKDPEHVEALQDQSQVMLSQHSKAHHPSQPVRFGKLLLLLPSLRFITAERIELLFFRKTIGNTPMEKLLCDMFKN
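Material – GST-tagged NR2E3 plus biotinylated RetCOR corepressor · Quantity – NR2E3 fusion 1.35 nM · Times – 5 h incubation at 4 °C · Medium – pH 7.5 Tris-based buffer · Technique – TR-FRET, Eu(K)-anti-GST donor, streptavidin-D2 acceptor, ex 340, em 617/671 nm · Benchmarks – high control biotin, low control 0.6% DMSO · Format – 1536-well plates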
FGF22 binding: binders of human FGF22 protein, primary screen, FGF22 synaptogenesis inhibitor project, biophysical, thermal shift, single point. Fibroblast growth factor 22 (Homo sapiens), Q9HCT0. recombinant FGF22 thermal shift, SYPRO orange fluorescence; percent of sucrose octasulfate shift, DMSO zero. activity (Tm shift, normalised), % at 9.99 µM. 340,000 compounds, 1.5% hits. AID 651658, 2012;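 active means mean Tm shift, scaled 0 neutral to 100 positive control, at about 1.3% or above, every replicate too, limit read from the data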
Jurkat NFkB inh: inhibitors of induced NF-kB luciferase reporter, primary screen, TCR NF-kB activation inhibitor project, cell-based, luminescence, uHTS | inhibition, % at 4 µM | 330,000 compounds, 0.53% hits | Jurkat, PMA/ionomycin-induced NF-kB luciferase reporter; in the data active means inhibition above about 50%
697 NFkB inh: inhibitors of PMA/ionomycin-induced NF-kB reporter, 697 cells, primary screen, B-cell NF-kB inhibitor project, cell-based, luminescence, uHTS; AID 435022, 2010; 697 B-cell NF-kB luciferase reporter, 16 h; 330,000 compounds, 0.33% hits; inhibition, % at 4 µM; in the data active means inhibition above about 35%
NR2E3 ag-2: NR2E3 agonists in two-hybrid cells, primary screen, cell-based, luminescence, CHO-S, Gal4-NCOR/VP16-NR2E3 | Photoreceptor-specific nuclear receptor (Homo sapiens), Q9Y5X4 | luciferase | inhibition of corepressor binding, % at 3.98 µM | 360,000 compounds, 0.35% hits;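 active means inhibition above the mean of all tested compounds plus 3 SD, cut at about 70% in these data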;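 further: 0% = DMSO with NR2E3 transfected cells and 100% = cells lacking NR2E3 construct; higher means lower luciferase signal from less NR2E3 corepressor binding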
miR-122 sensor: miR-122 Renilla sensor signal increase in Huh7, primary screen, miR-122 inhibitor project, cell-based, single point, plate reader; Huh7 miR-122 Renilla luciferase sensor, 48 h; neutral wells = 0, positive control = 100; activation (reporter increase), % at 12.5 µM; 340,000 compounds, 0.3% hits;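 active means mean replicate activation score at least 90 and every replicate individually at or above 90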;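 further: higher luciferase means less miR-122 activity so hits act as miR-122 inhibitors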
NR2E3 agonist cf: NR2E3 agonists, confirmation, biochemical, TR-FRET; shares compounds with NR2E3 ag-1; cell-free NR2E3 corepressor release, 5 h; activation (reported as inhibition), % at 3.98 µM; 360 compounds, 39% hits; AID 2379, 2010; in the data active means activation above about 20%
PPARg-NCOR2 ctr: agonists of PPARg-NCOR2 corepressor interaction, counter-screen for NR2E3 agonist project, biochemical, TR-FRET; shares compounds with NR2E3 ag-1; TR-FRET PPARg-NCOR2 coregulator interaction; inhibition, % at 3.98 µM; 360 compounds, 45% hits; AID 504787, 2011; in the data active means inhibition above about 20%;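 further: 0% = DMSO vehicle and 100% = wells without protein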
* = called active by the depositor; x = no result shown; [ ] = remark or other dose.

SMILES | NR2E3 ag-1 | FGF22 binding | Jurkat NFkB inh | 697 NFkB inh | NR2E3 ag-2 | miR-122 sensor | NR2E3 agonist cf | PPARg-NCOR2 ctr
CO[C@@H](CN(C)C(=O)c1cnccn1)[C@@H](C)CN([C@H](C)CO)S(=O)(=O)c1ccc(F)cc1 | x | 0 | x | x | x | x | x | x
Cn1c2ccccc2c(=O)c2c(=O)n(Cc3ccco3)c(-c3ccc(F)cc3)nc21 | 34* | 0 | -34 | -27 | -12 | -8 | 8 | 8
CCCNC(=O)Nc1ccc2c(c1)C(=O)N(C)C[C@H](OC)[C@H](C)CN(C(=O)c1ccccc1F)[C@@H](C)CO2 | x | 0 | x | x | x | x | x | x
C[C@@H]1CN([C@H](C)CO)C(=O)Cc2cc(N(C)C)ccc2O[C@@H]1CN(C)C(=O)Nc1ccc(C(F)(F)F)cc1 | x | -1 | x | x | x | 4[16.7 µM] | x | x
Cn1cc(Cl)c(-c2n[nH]c(=S)n2-c2ccccc2)n1 | 27* | x | 16 | -23 | -14 | -14 | 15 | 13
S=c1[nH]c2ccccc2n2cccc12 | 29* | 0 | 11 | 1 | -13 | x | 8 | 7
O=C(COC(=O)CCc1ccccc1)NC1CCS(=O)(=O)C1 (stereo not given) | 2 | 0 | 5 | -1 | -11 | 1 | x | x
Cn1nc(C(=O)N2CCC(C(N)=O)CC2)c2c1-c1ccccc1SC2 | 27* | 0 | -21 | -5 | -19 | 6 | -7 | 4
CCCNC(=O)N1[C@@H]2CN(C(=O)Nc3ccccc3)c3ccccc3[C@@H]2[C@@H]1CO | x | 0 | x | x | x | 0[16.7 µM] | x | x
CC(C)C1Cc2ccccc2-c2[nH]c(=S)[nH]c(=O)c21 (stereo not given) | 20* | 0 | -12 | 13 | 10 | -9 | 21* | 26*
CSc1ccc(OC2CCCCC2NS(=O)(=O)c2ccc(Cl)cc2)cc1 (stereo not given) | 3 | 0 | -10 | 0 | -3 | x | x | x
O=C1C(=O)N(Cc2cccnc2)C(c2cccc(F)c2)/C1=C(/O)c1ccc2c(c1)OCO2 (stereo not given) | 24* | 0 | -2 | 11 | -7 | x | 26* | 28*
CCN1[C@H](C(=O)N2CCCCC2)[C@@H](CO)[C@@H]2Cn3c(ccc(-c4cccc(F)c4)c3=O)[C@@H]21 | x | 0 | x | x | x | x | x | x
Cc1ccc(CSCCNC(=O)c2ccc(N(C)S(=O)(=O)c3ccccc3)cc2)cc1 | 22* | x | 7 | -1 | 25 | -4 | -10 | 4
NC(=O)c1cc[n+](CC2=C(C(=O)O)N3C(=O)[C@@H](NC(=O)C(c4ccccc4)S(=O)(=O)[O-])[C@H]3SC2)cc1 (stereo not given in full) | 23* | x | 12 | 12 | -24 | -4 | 5 | 2
Cc1ccc(C(=O)C2=C(O)C(=O)N(Cc3ccco3)C2c2cccc(Cl)c2)o1 (stereo not given) | 31* | 0 | 12 | 12 | 3 | -6 | 18 | 12
COc1cc(/C=N/Nc2nc(N3CCCCC3)nc(N3CCCCC3)n2)ccc1OC(=O)c1ccco1 | 12 | x | -22 | 1 | x | x | x | x
CC(=O)Nc1ccc2nc(NS(=O)(=O)c3ccc(C)cc3)sc2c1 | -1 | x | -14 | 4 | -11 | x | x | x
Cc1ccc(C(=O)c2c(C)oc3c2C(=O)C(=O)c2ccccc2-3)cc1 | 10 | x | -10 | 11 | -98 | -5 | x | x

Screening results: PubChem, several laboratories
